Assay results reported in ChEMBL document CHEMBL3763097, “Synthesis and biological evaluation of 5,10-dihydro-11H-dibenzo[b,e][1,4]diazepin-11-one structural derivatives as anti-cancer and apoptosis inducing agents” (Eur J Med Chem, 2016).

Legend:
[1] = Cytotoxicity against human PC3 cells assessed as growth inhibition after 72 hrs by MTT assay; format: functional, cell-based; details: PC-3, 72 h
Procedure, shortened: (§1)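 Cells in RPMI 1640 (PC-3, A549, MDA-MB-231) or DMEM (U87MG, MCF-7) with 10% FBS, passages 4-10, were seeded at 3000-5000 per well and left 24 h. Compounds in DMSO/medium were added for 72 h; DMSO served as control. MTT (5 mg/mL) was added for 4 h and formazan dissolved in DMSO. Absorbance was read at 570 nm minus 630 nm. % inhibition was taken versus DMSO, with IC50 by probit; mean ± SD of three experiments in triplicate.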

MCF7 = assay: Cytotoxicity against human MCF7 cells assessed as growth inhibition after 72 hrs by MTT assay; format: functional, cell-based; details: MCF7, 72 h; procedure, shortened: as §1
A549 = assay: Cytotoxicity against human A549 cells assessed as growth inhibition after 72 hrs by MTT assay; format: functional, cell-based; details: A549, 72 h; procedure, shortened: as §1
[2] = Cytotoxicity against human U87MG cells assessed as growth inhibition after 72 hrs by MTT assay; format: functional, cell-based, U-87MG ATCC; details: U-87 MG; procedure, shortened: as §1
MDA-MB-231 = assay: Cytotoxicity against human MDA-MB-231 cells assessed as growth inhibition after 72 hrs by MTT assay; format: functional, cell-based; details: MDA-MB-231, 72 h; procedure, shortened: as §1

Compound | IC50 [1] | IC50 (MCF7) | IC50 (A549) | IC50 [2] | IC50 (MDA-MB-231)
COc1ccc(OC)c(Cn2cc(CN3C(=O)c4ccccc4Nc4ccccc43)nn2)c1 | > 50 µM | 7.48 µM | 13.3 µM | 31.2 µM | 3.5 µM
O=C1c2ccccc2Nc2ccccc2N1Cc1cn(Cc2ccc(Cl)cc2)nn1 | 1.12 µM | 39 µM | 4.97 µM | 24.3 µM | 2.31 µM
C#CCN1C(=O)c2ccccc2Nc2ccccc21 | 0.98 µM | 7.63 µM | 19 µM | 22.2 µM | 16.5 µM
O=C1c2ccccc2Nc2ccccc2N1Cc1cn(Cc2cccc3c2OCO3)nn1 | 10.7 µM | 17.8 µM | 10.7 µM | 13.5 µM | 10.2 µM
O=C1Nc2ccccc2Nc2ccccc21 | 41.9 µM | > 50 µM | 37.1 µM | 8.97 µM | > 50 µM
COc1cc(Cn2cc(CN3C(=O)c4ccccc4Nc4ccccc43)nn2)cc(OC)c1OC | > 50 µM | 10.3 µM | 8.78 µM | 1.78 µM | 0.43 µM
O=C1c2ccccc2Nc2ccccc2N1Cc1cn(Cc2cccc([N+](=O)[O-])c2)nn1 | 0.47 µM | 0.65 µM | > 50 µM | 39.4 µM | 1.52 µM
O=C1c2ccccc2Nc2ccccc2N1Cc1cn(Cc2ccccc2F)nn1 | 8.63 µM | 5.27 µM | 11.3 µM | 48.2 µM | > 50 µM
O=C1c2ccccc2Nc2ccccc2N1Cc1cn(Cc2ccc(OC(F)(F)F)cc2)nn1 | > 50 µM | 29.6 µM | > 50 µM | > 50 µM | > 50 µM
O=c1[nH]cc(F)c(=O)[nH]1 [FLUOROURACIL] | 1.44 µM |  | 3.47 µM | 3.61 µM | 
O=C1c2ccccc2Nc2ccccc2N1Cc1cn(Cc2ccc(F)cc2)nn1 | 17.3 µM | > 50 µM | 26.7 µM | 37.7 µM | 4.08 µM
O=C1c2ccccc2Nc2ccccc2N1Cc1cn(Cc2cccc(F)c2)nn1 | 7.21 µM | 4.12 µM | 8.37 µM | 2.06 µM | 3.53 µM
O=C1c2ccccc2Nc2ccccc2N1Cc1cn(Cc2ccc([N+](=O)[O-])cc2)nn1 | > 50 µM | 0.93 µM | 47.9 µM | 32.9 µM | 42.6 µM
